High-throughput results from PubChem.
Shown are actives, neighbours in structure and some others; about 0.58% of the full set was active somewhere.
miR122 inh = blocks miR-122 activity in Huh7 sensor cells. hit rate 0.3% among 340,000. AID 602342. Huh7 miR-122 Renilla luciferase sensor, 48 h; neutral wells = 0, positive control = 100. activation (reporter increase), % at 12.5 µM;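 active means mean replicate activation score at least 90 and every replicate individually at or above 90; inconclusive means only one of the two criteria met; inactive means neither criterion met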;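 further: higher luciferase means less miR-122 activity so hits act as miR-122 inhibitors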
PglD DTNB = inhibitors of Campylobacter jejuni PglD acetyltransferase; hit rate 0.098% among 360,000; inhibition, % at 12.5 µM; purified PglD enzyme, DTNB colorimetric CoA detection; in the data active means inhibition above about 16%, passing the limit was not always enough; inconclusive means no clear call, values can overlap the other calls
Cneo AK release = Cryptococcus neoformans lysis via adenylate kinase release | C. neoformans lysis, adenylate kinase release luminescence, 4 h; normalised: neutral wells 0, clomiphene wells 100 | AID 651654 | lysis activity, % at 15 µM | hit rate 0.2% among 360,000;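 active means mean lysis activity across replicates of at least 80%, whatever share of replicates individually reach that level; inactive means mean lysis activity below 80%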
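Schedule: static 4 h at 37 °C with compound, 1 h detection; system: C. neoformans cells; benchmarks: Clomiphene as positive control; buffer or medium: fresh YPD medium; measure: luminescence rise reflecting yeast cell lysis; measured by: luminescent adenylate kinase detection reagent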
ERp5 block = ERp5 (human) disulfide isomerase inhibition; Q15084; inhibition, % at 9.99 µM; ERp5 insulin aggregation, absorbance 650 nm, 90 min; hit rate 0.05% among 350,000;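 active means mean replicate inhibition above about 25%, with every replicate also reaching it, limit read from the data, passing the limit was not always enough; inconclusive means only one of those two criteria met; inactive means neither criterion met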
PDI inh = inhibitors of human protein disulfide isomerase | P07237 | PDI insulin aggregation turbidity, A650, 90 min | hit rate 0.052% among 350,000 | inhibition, % at 10 µM;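 active means mean inhibition across replicates of 30% or more, whatever share of single replicates reach that level; inconclusive means mean inhibition below 30% while every single replicate reaches 30%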
Target sequence (P07237 whole entry, looked up): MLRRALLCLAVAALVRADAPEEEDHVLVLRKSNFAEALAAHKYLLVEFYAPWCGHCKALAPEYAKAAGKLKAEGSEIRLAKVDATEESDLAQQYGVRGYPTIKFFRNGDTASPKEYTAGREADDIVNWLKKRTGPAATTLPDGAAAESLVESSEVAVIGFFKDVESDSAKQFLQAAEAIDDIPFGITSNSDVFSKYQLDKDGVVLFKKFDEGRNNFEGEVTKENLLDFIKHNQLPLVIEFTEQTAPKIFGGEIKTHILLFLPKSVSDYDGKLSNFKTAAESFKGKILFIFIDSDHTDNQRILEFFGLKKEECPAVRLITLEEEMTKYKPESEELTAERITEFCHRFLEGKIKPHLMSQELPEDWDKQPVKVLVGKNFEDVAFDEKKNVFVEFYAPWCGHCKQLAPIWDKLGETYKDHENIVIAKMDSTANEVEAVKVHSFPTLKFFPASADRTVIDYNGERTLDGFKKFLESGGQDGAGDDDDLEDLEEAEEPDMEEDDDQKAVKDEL
PvdQ acylase = blocks Pseudomonas aeruginosa PvdQ acylase activity. hit rate 0.063% among 340,000. inhibition, % at 10 µM. AID 488965. purified PvdQ acylase, fluorescence plate reader; in the data active means inhibition above about 30%, passing the limit was not always enough; inconclusive means no clear call, values can overlap the other calls;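 further: 0% = vehicle neutral wells and 100% = reference inhibitor wells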
The depositor's hits bear a star; ? = inconclusive; . = no result shown; [ ] = dose if it differs, or a comment.

SMILES	miR122 inh	PglD DTNB	Cneo AK release	ERp5 block	PDI inh	PvdQ acylase
CCN1C(=O)c2cccc3c(S(=O)(=O)Nc4ccccc4)ccc1c23	150.6*	1.2	0.9	.	6.1	-2.2
COc1ccc(NS(=O)(=O)c2ccc(OC)c3ccccc23)cn1	356.4*	-4.9	1.8	.	-5.0	-1.4
CNC(=O)[C@@]1(C)C=C[C@@H](Cc2ccccc2)N1C(=O)OC	132.9*	-3.3	1.1	.	2.3	-12.7
Cc1noc(C)c1NC(=O)N(C)C[C@@H]1Oc2ccc(NC(=O)Nc3ccccc3)cc2CC(=O)N([C@@H](C)CO)C[C@H]1C	7.2[16.7 µM]	0.3	-1.4	8.6	.	.
Oc1ccccc1-c1nc(/C=C/c2ccccc2)nn1-c1ccccc1	.	.	.	3.6	22.8	-2.5
CCOC(=O)C1=C(c2ccccc2)N=c2s/c(=C\c3cccc(O)c3)c(=O)n2C1c1cccs1 (configuration not stated)	.	.	.	.	60.7*	-4.5
COc1ccccc1NC(=O)COc1ccc(/C=N/NS(=O)(=O)c2ccc(C)cc2)cc1	57.5	-1.0	0.0	.	7.5	-2.7
CO[C@@H]1CN(C)C(=O)c2ccc(NC(C)=O)cc2OC[C@@H](C)N(C(=O)c2ccccn2)C[C@H]1C	-2.6[16.7 µM]	-4.4	94.6*	-0.9	.	.
COc1ccc(/C=N/NC(=O)c2cccc([N+](=O)[O-])c2)cc1OC	.	.	.	-0.3	11.1	2.9
CCOc1ccc(Cl)cc1S(=O)(=O)n1cnc2cc(C)c(C)cc21	183.2*	1.7	-0.1	.	4.6	3.5
N#CC(c1ccc(F)cc1)c1ccc(C(=O)c2ccccc2)cc1 (configuration not stated)	1.7	-4.5	-4.6	.	24.3	48.0*
O=C(C[C@H]1C[C@@H]2c3cc(NC(=O)CC4CC4)ccc3O[C@@H]2[C@@H](CO)O1)NCc1ccc(-c2ccccc2)cc1	-5.7[16.7 µM]	0.8	0.7	62.6*	.	.
Cc1ccc(NC(=O)C[C@H]2CC[C@H]3[C@@H](COc4ccc(NC(=O)C(C)C)cc4C(=O)N3C)O2)cc1	-2.2[16.7 µM]	-0.4	-1.4	12.2	.	.
CC=Cc1ccc2n(c1=O)C[C@H]1[C@H](CO)[C@@H](C(=O)N3CCc4ccccc4C3)[C@@H]2N1CCC (mixture of isomers)	2.1[16.7 µM]	-59.4	-2.4	.	.	.
O=C(C[C@H]1C[C@@H]2c3cc(NS(=O)(=O)c4ccc(F)cc4)ccc3O[C@@H]2[C@H](CO)O1)NCc1ccc(-c2ccccc2)cc1	-0.5[16.7 µM]	1.5	18.0	-5.4	.	.
C[C@H]1CN([C@@H](C)CO)C(=O)c2cc(NS(=O)(=O)c3ccccc3)ccc2O[C@H]1CN(C)S(C)(=O)=O	-24.7[16.7 µM]	-3.1	-2.5	4.3	.	.
CN1CCN(C(=O)C[C@@H]2CC[C@H]3[C@@H](COC[C@H](O)CN3C(=O)Cc3ccccc3)O2)CC1	-3.7[16.7 µM]	-45.4	93.8*	1.5	.	.
Cc1cc(-c2ccccc2)nc2cc(C(=O)NCCCn3ccnc3)nn12	3.8	-2.0	-1.5	.	1.2	-9.4
COc1ccc(CCNc2nc3ccccc3n3nnnc23)cc1OC	8.0	0.6	-1.1	1.6	-8.0	-17.5
C#CCOCCOCCOCCNc1nc(N2CCN(C(=O)[C@H](Cc3ccc(O)cc3)n3cc([C@@H](N)CC(C)C)nn3)CC2)nc(N2CCN(C(=O)[C@H](Cc3cc4ccccc4[nH]3)n3cc([C@@H](N)CC(C)C)nn3)CC2)n1	.	.	.	-2.7	.	.
CCCNC(=O)N(C)C[C@@H]1Oc2ncc(C#CCc3ccccc3)cc2C(=O)N([C@H](C)CO)C[C@H]1C	-2.5[16.7 µM]	1.4	2.4	0.0	.	.
C[C@H](CO)N1C[C@H](C)[C@H](CN(C)Cc2ccc(C(=O)Nc3ccccc3N)cc2)Oc2ccc(NS(=O)(=O)c3ccc(F)cc3)cc2CC1=O	162.0*[16.7 µM]	-0.2	-7.4	10.6	.	.
CN1CCN(C(=O)C[C@@H]2CC[C@H]3[C@@H](COc4ccc(NC(=O)c5cscn5)cc4C(=O)N3C)O2)CC1	26.7[16.7 µM]	-1.2	-1.3	-3.1	.	.
Cc1ccc(C(=O)NCc2ccco2)cc1S(=O)(=O)Nc1cccc(C)c1C	244.3*	0.7	2.7	.	3.4	-16.9
CN1C(=O)c2cc(NC(=O)c3ccccc3Cl)ccc2OC[C@H]2O[C@H](CC(=O)O)CC[C@@H]21	32.5[16.7 µM]	4.3	2.1	0.8	.	.
SMILES	miR122 inh	PglD DTNB	Cneo AK release	ERp5 block	PDI inh	PvdQ acylase
CCC(=O)Nc1ccc2c(c1)C(=O)N(C)C[C@H](OC)[C@@H](C)CN(Cc1ccccc1)[C@H](C)CO2	4.7[16.7 µM]	1.4	-1.0	.	.	.
CC(=NO)C1CCC2C3CCC4=CC(=NO)CCC4(C)C3C(=O)CC12C (configuration not stated)	-2.7	-3.2	-0.1	-3.9	37.4*	-13.1
COc1ccc(CN(C)C[C@H]2Oc3c(NC(=O)Nc4cccc5ccccc45)cccc3C(=O)N([C@H](C)CO)C[C@H]2C)cc1	-1.5[16.7 µM]	1.9	2.2	-2.2	.	.
Cc1ccc(S(=O)(=O)/N=C(/Nc2nc(C)cc(C)n2)N2CCOCC2)cc1	-12.6	-6.4	0.1	.	-1.1	0.5
O=C(c1cc(Br)ccc1Cl)N1CCN(c2ccccn2)CC1	0.9	4.3	135.4*	2.1	-6.4	2.9
CCCCNS(=O)(=O)c1ccc2nc(SCC(N)=O)[nH]c2c1	153.0*	2.8	-1.0	-2.1	-0.5	-6.8
COCC(C)n1c(SCC(=O)NC(=O)Cc2ccccc2)nc2ccccc2c1=O (configuration not stated)	143.9*	4.2	0.1	1.2	3.6	-5.5
CCOC(=O)C1=C(C)N=c2s/c(=C\c3cccc(OCC(=O)O)c3)c(=O)n2C1c1ccccc1OC (configuration not stated)	.	1.8	2.3	1.8	-3.9	-27.8
C[C@H](CO)N1C[C@H](C)[C@@H](CN(C)Cc2ccc(C(=O)O)cc2)Oc2ccc(NS(=O)(=O)c3cccs3)cc2CC1=O	.	.	.	42.6*	.	.
C[C@@H]1CN([C@@H](C)CO)C(=O)c2cccc(NC(=O)Nc3ccccc3)c2O[C@H]1CN(C)S(=O)(=O)c1cn(C)cn1	17.0[16.7 µM]	2.7	96.7*	-3.0	.	.
C[C@H]1CN([C@@H](C)CO)S(=O)(=O)c2ccc(-c3ccncc3)cc2O[C@H]1CN(C)Cc1cccnc1	-7.2[16.7 µM]	-0.2	-1.5	-5.1	.	.
C[C@@H]1CN([C@H](C)CO)C(=O)c2cccc(NC(=O)c3ccncc3)c2O[C@@H]1CN(C)C(=O)Nc1ccc(F)cc1	15.0[16.7 µM]	0.5	0.5	-0.6	.	.
CCCNC(=O)C[C@@H]1CC[C@@H]2[C@@H](COc3ccc(NC(=O)CCC)cc3C(=O)N2C)O1	13.0[16.7 µM]	2.4	104.8*	-25.2	.	.
C[C@H](CO)N1C[C@H](C)[C@@H](CN(C)CC2CC2)Oc2c(NC(=O)C3CC3)cccc2C1=O	148.8*[16.7 µM]	5.7	-0.6	-3.2	-7.3	6.3
O=C(O)C[C@@H]1CC[C@@H]2[C@H](COC[C@H](O)CN2S(=O)(=O)c2ccc(F)cc2)O1	0.1[16.7 µM]	-2.2	83.2*	4.1	.	.
Cc1noc(C)c1NC(=O)Nc1cccc2c1O[C@H](CN(C)CC1CCCCC1)[C@H](C)CN([C@H](C)CO)C2=O	6.3[16.7 µM]	17.6*	54.6	-6.2	.	.
